Assay results: ChEMBL document CHEMBL1157620, “1-(Aryl)-6-[alkoxyalkyl]-3-azabicyclo[3.1.0]hexanes and 6-(aryl)-6-[alkoxyalkyl]-3-azabicyclo[3.1.0]hexanes: a new series of potent and selective triple reuptake inhibitors” (J Med Chem, 2010)

Experiments:
[1] = molecular target: T1, Sodium-dependent dopamine transporter (Homo sapiens, UniProt Q01959); assay: Displacement of [3H]WIN-35428 from human recombinant DAT expressed in BacMam virus-transduced cells by scintillation proximity assay; type: cell-based
T1 sequence (Q01959 whole entry): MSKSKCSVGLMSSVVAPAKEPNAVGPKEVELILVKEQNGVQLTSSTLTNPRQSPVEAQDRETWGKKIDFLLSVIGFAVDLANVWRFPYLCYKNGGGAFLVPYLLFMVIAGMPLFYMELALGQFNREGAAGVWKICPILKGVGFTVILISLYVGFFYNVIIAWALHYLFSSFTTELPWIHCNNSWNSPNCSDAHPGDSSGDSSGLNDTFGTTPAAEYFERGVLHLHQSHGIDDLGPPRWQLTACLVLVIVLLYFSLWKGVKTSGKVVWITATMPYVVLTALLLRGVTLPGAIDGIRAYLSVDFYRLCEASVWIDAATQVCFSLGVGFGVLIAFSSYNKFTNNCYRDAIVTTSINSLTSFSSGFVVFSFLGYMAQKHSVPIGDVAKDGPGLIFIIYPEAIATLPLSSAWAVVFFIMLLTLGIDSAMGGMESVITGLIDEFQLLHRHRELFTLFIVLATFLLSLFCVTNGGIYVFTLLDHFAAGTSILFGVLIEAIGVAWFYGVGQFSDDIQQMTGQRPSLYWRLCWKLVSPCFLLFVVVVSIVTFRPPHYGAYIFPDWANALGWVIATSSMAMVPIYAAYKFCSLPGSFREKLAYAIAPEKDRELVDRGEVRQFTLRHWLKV

[2] = molecular target: T2, Sodium-dependent serotonin transporter (Homo sapiens, UniProt P31645); assay: Displacement of [3H]citalopram from human recombinant SERT expressed in BacMam virus-transduced cells by scintillation proximity assay; type: cell-based
T2 sequence (P31645 whole entry): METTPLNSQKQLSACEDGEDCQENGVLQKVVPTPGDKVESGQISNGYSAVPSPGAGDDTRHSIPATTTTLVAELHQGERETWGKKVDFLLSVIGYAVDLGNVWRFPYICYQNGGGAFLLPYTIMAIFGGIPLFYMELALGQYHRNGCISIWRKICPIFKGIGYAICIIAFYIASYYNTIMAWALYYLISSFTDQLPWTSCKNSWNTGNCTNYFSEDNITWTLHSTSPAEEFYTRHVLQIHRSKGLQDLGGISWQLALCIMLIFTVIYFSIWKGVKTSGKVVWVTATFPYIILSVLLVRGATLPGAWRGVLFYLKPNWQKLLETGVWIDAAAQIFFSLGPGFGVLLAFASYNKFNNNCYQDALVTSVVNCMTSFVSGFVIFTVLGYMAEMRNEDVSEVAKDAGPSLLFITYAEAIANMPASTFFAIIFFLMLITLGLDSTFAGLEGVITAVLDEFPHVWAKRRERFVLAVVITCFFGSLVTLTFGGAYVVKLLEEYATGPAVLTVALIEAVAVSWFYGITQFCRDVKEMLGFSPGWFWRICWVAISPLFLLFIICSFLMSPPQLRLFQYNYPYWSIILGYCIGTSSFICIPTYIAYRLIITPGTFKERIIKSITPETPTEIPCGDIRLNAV
Outline: (§1)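 BacMam-transduced membranes in SPA format. SERT: 1 mg/mL beads, 6 μg/mL membranes, 3 nM [3H]citalopram. NET: 2 mg/mL beads, 40 μg/mL membranes, 10 nM [3H]nisoxetine. Incubated overnight at room temperature; pKi from pIC50 by Cheng-Prusoff.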

[3] = molecular target: T3, Sodium-dependent noradrenaline transporter (Homo sapiens, UniProt P23975); assay: Displacement of [3H]nisoxetine from human recombinant NET expressed in BacMam virus-transduced cells by scintillation proximity assay; type: cell-based; outline: as §1
T3 sequence (P23975 whole entry): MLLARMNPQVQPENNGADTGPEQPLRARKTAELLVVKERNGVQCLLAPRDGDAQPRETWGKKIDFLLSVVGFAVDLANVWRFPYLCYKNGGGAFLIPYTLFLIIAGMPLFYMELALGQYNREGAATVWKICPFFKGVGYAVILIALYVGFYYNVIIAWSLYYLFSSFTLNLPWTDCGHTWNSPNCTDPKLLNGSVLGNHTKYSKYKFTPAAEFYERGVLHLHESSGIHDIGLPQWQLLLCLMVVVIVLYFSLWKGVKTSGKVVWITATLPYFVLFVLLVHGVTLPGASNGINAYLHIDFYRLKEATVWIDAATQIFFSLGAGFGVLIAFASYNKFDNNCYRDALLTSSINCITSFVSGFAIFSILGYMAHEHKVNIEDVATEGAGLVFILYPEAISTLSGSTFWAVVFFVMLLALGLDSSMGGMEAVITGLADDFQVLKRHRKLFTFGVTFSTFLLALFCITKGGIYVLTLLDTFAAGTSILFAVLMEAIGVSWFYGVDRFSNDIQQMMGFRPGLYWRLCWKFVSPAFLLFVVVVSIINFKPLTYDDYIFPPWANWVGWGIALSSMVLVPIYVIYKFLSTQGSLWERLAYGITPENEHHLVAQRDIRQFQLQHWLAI

Cytochrome P450 2C9 = Cytochrome P450 2C9 (Homo sapiens, UniProt P11712); assay: Inhibition of human CYP2C9 by fluorescence assay; type: ADME
Sequence of Cytochrome P450 2C9 (P11712 whole entry): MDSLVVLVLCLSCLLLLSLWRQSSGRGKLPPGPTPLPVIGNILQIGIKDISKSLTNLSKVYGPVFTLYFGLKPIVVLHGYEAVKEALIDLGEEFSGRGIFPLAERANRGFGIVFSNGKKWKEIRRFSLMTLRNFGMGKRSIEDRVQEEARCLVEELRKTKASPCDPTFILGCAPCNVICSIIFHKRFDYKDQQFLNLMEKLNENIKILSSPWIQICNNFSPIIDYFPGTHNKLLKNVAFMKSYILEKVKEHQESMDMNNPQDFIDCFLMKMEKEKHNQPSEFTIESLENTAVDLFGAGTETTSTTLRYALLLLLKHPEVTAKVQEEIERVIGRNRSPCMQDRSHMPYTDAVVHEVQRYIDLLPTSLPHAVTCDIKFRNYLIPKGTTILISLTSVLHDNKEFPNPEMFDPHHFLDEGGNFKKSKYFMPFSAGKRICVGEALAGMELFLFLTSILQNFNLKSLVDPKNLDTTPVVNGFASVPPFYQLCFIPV
Outline: (§2)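 Recombinant human P450 bactosomes (0.1 mg/mL) in 50 mM phosphate, pH 7.4. Test compound at 0.1-10 μM, preincubated 10 min at 37 °C with fluorogenic substrate: ethoxyresorufin 0.5 μM (1A2), FCA 50 μM (2C9), BMC 10 μM (2C19), MMC 10 μM (2D6).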

Cytochrome P450 2C19 = Cytochrome P450 2C19 (Homo sapiens, UniProt P33261); assay: Inhibition of human CYP2C19 by fluorescence assay; type: ADME; outline: as §2
Sequence of Cytochrome P450 2C19 (P33261 whole entry): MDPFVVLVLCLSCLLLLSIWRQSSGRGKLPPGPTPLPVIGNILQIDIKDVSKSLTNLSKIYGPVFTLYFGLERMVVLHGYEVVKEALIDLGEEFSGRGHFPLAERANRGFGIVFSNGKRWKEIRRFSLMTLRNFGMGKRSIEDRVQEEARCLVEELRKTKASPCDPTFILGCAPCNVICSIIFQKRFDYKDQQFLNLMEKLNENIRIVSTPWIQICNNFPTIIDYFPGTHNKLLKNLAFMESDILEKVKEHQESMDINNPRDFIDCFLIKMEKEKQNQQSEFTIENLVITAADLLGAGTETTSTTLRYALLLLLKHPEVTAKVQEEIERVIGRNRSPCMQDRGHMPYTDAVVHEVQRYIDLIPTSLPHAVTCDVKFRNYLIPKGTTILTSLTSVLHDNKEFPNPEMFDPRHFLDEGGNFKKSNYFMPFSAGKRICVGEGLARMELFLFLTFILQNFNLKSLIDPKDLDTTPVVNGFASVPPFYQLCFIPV

Cytochrome P450 1A2 = molecular target: T4, Cytochrome P450 1A2 (Homo sapiens, UniProt P05177); assay: Inhibition of human CYP1A2 by fluorescence assay; type: ADME; outline: as §2
T4 sequence (P05177 whole entry): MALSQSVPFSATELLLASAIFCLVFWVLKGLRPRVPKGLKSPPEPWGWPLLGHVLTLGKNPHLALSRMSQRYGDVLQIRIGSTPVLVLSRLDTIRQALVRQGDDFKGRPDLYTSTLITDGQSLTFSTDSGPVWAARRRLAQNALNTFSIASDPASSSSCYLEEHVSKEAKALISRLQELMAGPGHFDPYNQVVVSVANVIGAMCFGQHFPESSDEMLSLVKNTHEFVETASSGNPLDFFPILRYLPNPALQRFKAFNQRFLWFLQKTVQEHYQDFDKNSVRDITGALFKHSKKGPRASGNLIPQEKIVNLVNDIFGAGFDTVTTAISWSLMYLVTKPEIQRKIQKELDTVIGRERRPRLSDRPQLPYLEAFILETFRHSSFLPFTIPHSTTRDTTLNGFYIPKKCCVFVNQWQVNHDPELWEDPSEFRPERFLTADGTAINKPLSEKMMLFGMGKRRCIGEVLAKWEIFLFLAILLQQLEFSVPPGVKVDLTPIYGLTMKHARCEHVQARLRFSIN

Cytochrome P450 3A4 = Cytochrome P450 3A4 (Homo sapiens, UniProt P08684); assay: Inhibition of human CYP3A4 by fluorescence assay
Sequence of Cytochrome P450 3A4 (P08684 whole entry): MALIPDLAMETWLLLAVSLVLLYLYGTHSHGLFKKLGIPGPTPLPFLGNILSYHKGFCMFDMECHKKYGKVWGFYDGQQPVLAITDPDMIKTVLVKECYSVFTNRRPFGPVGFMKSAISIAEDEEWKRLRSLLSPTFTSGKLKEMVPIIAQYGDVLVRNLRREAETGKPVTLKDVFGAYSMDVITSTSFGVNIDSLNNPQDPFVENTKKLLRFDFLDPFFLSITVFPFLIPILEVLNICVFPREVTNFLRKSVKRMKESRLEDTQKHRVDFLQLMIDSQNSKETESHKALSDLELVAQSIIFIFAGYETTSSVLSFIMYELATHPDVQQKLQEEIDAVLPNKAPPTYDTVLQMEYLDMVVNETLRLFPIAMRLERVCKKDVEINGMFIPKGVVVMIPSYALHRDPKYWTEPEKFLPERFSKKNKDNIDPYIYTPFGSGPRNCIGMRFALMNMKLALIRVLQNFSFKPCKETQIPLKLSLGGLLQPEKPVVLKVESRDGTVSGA

Cytochrome P450 2D6 = Cytochrome P450 2D6 (Homo sapiens, UniProt P10635); assay: Inhibition of human […] by fluorescence assay; type: ADME; outline: as §2
Sequence of Cytochrome P450 2D6 (P10635 whole entry): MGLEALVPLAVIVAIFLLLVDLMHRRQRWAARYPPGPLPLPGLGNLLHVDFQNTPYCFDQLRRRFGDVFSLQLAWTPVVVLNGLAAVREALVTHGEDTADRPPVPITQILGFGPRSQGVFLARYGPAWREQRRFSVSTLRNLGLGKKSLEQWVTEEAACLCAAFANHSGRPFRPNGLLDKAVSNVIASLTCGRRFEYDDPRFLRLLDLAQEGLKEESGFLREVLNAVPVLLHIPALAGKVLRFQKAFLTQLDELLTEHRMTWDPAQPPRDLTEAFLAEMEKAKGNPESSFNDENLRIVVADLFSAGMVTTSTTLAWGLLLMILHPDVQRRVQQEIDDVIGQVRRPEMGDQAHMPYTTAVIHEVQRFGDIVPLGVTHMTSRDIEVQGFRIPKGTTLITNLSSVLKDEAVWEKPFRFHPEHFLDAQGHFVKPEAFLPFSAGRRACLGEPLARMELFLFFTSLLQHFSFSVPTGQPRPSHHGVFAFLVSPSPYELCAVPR

[4] = molecular target: T2, Sodium-dependent serotonin transporter; assay: Inhibition of [3H]serotonin reuptake at human SERT expressed in LLCPK cells by scintillation proximity assay; type: cell-based
Outline: (§3)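 Uptake-SPA on stably transfected LLCPK cells in HEPES buffer, pH 7.4. SERT: 25000 cells/well, 1.5 mg/mL beads, 35 nM [3H]serotonin. NET: 50000 cells/well, 1.5 mg/mL beads, 45 nM [3H]noradrenalin. DAT: 75000 cells/well, 2 mg/mL beads, 75 nM [3H]dopamine. Concentrations are those of the substrate addition. 1 h at room temperature; 4-parameter fit.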

[5] = molecular target: T1, Sodium-dependent dopamine transporter; assay: Inhibition of [3H]dopamine reuptake at human DAT expressed in LLCPK cells by scintillation proximity assay; type: cell-based; outline: as §3
[6] = molecular target: T3, Sodium-dependent noradrenaline transporter; assay: Inhibition of [3H]noradrenalin reuptake at human NET expressed in LLCPK cells by scintillation proximity assay; type: cell-based; outline: as §3
Homo sapiens [7] = organism: Homo sapiens; assay: Selectivity for human recombinant NET over human recombinant DAT
Homo sapiens [8] = organism: Homo sapiens; assay: Selectivity for human recombinant SERT over human recombinant DAT
[9] = Ratio of drug level in brain to blood in rat; type: ADME, tissue-based; details: read-out: BBR
[10] = Volume of distribution in rat; type: ADME, organism-based; details: in vivo
[11] = Fraction unbound in rat brain; type: ADME, tissue-based; details: brain
[12] = Half life in rat; type: ADME, organism-based; details: in vivo
[13] = Blood clearance in rat; type: ADME, organism-based
[14] = Bioavailability in rat; type: ADME, organism-based; details: in vivo
[15] = (§4) Intrinsic clearance in rat liver microsomes assessed per gram of protein at 0.5 uM after 30 mins by HPLC-MS/MS analysis; type: ADME, Microsome; details: liver microsomes
Outline: (§5)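 Compound at 0.5 μM with rat or human liver microsomes (0.5 mg protein/mL), 50 mM phosphate, pH 7.4, 37 °C, started with NADPH. Sampled at 0-30 min, acetonitrile quench, HPLC-MS/MS. CLi from first-order elimination constant, scaled assuming 52.5 mg microsomal protein/g.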

[16] = (§6) Intrinsic clearance in human liver microsomes assessed per gram of protein at 0.5 uM after 30 mins by HPLC-MS/MS analysis; type: ADME, Microsome; details: liver microsomes; outline: as §5
Liver microsomes [17] = assay: as §4; type: ADME, Microsome; details: microsomes, 0.5 h, 0.5 µM; outline: as §5
Liver microsomes [18] = assay: as §6; type: ADME, Microsome; details: microsomes, 0.5 h, 0.5 µM; outline: as §5

Row | Structure (SMILES) | Ki [1] [nM] | Ki [2] [nM] | Ki [3] [nM] | other results
1 | Clc1ccc([C@@]2(COC3CCC3)[C@@H]3CNC[C@@H]32)cc1Cl | 6.31 | 0.398 | 2.51 | IC50 (Cytochrome P450 2C9): > 10000 nM; IC50 (Cytochrome P450 2C19): > 10000 nM; IC50 (Cytochrome P450 1A2): > 10000 nM; IC50 (Cytochrome P450 3A4): 3000 nM; IC50 (Cytochrome P450 2D6): > 10000 nM
2 | Clc1ccc([C@@]2(COCC3CC3)[C@@H]3CNC[C@@H]32)cc1Cl | 10 | 0.631 | 7.94 | IC50 (Cytochrome P450 2C9): > 10000 nM; IC50 (Cytochrome P450 2C19): > 10000 nM; IC50 (Cytochrome P450 1A2): > 10000 nM; IC50 (Cytochrome P450 2D6): 1000 nM
3 | CCOCC[C@]1(c2ccc(Cl)c(Cl)c2)[C@@H]2CNC[C@@H]21 | 15.8 | 0.501 | 7.94 | IC50 (Cytochrome P450 2D6): < 100 nM
4 | FC(F)(F)COC[C@]1(c2ccc(Cl)c(Cl)c2)[C@@H]2CNC[C@@H]21 | 25.1 | 1 | 25.1 | IC50 (Cytochrome P450 2D6): 300 nM
5 | COCC[C@H]1[C@]2(C)CNC[C@]12c1ccc(Cl)c(Cl)c1 (relative stereo) | 50.1 | 0.251 | 1 | IC50 [4]: 1.58 nM; IC50 [5]: 15.8 nM; IC50 [6]: 0.398 nM
6 | Cc1csc(C[C@H]2[C@@H]3CNC[C@@]32c2ccc(Cl)c(Cl)c2)n1 (relative stereo) | 20 | 0.0794 | 0.126 | IC50 [4]: 1 nM; IC50 [5]: 20 nM; IC50 [6]: 0.251 nM
7 | Clc1ccc([C@]23CNC[C@H]2[C@@H]3COCC2CC2)cc1Cl (relative stereo) | 200 | 5.01 | 15.8 | 
8 | CCOC[C@H]1[C@@H]2CNC[C@@]21c1ccc(Cl)c(Cl)c1 (relative stereo) | 25.1 | 0.398 | 1.58 | IC50 (Cytochrome P450 2C9): > 9000 nM; IC50 (Cytochrome P450 2C19): > 9000 nM; IC50 (Cytochrome P450 1A2): > 9000 nM; IC50 (Cytochrome P450 3A4): > 9000 nM; IC50 (Cytochrome P450 2D6): 4000 nM
9 | COC[C@H]1[C@@H]2CNC[C@@]21c1ccc(Cl)c(Cl)c1 (relative stereo) |  |  |  | Selectivity ratio (Homo sapiens [7]): 70; Selectivity ratio (Homo sapiens [8]): 70
10 | Clc1ccc([C@@]23CNC[C@@H]2[C@H]3COC2CCC2)cc1Cl (stereo in doubt) | 251 | 25.1 | 158 | 
11 | COC[C@H]1[C@@H]2CNC[C@@]21c1ccc(Cl)c(Cl)c1 (stereo in doubt) | 110 | 1.51 | 3.16 | 
12 | Clc1ccc([C@]23CNC[C@H]2[C@@H]3COC2CCCC2)cc1Cl (stereo in doubt) | 6.31 | 0.501 | 0.794 | 
13 | Clc1ccc([C@@]23CNC[C@@H]2[C@H]3COC2CCCC2)cc1Cl (stereo in doubt) | 100 | 7.94 | 12.6 | 
14 | Cc1csc(C[C@H]2[C@@H]3CNC[C@@]32c2ccc(Cl)c(Cl)c2)n1 (stereo in doubt) |  | 0.2 | 0.316 | pKi [1]: 7.7
15 | FC(F)(F)COC[C@@H]1[C@H]2CNC[C@]21c1ccc(Cl)c(Cl)c1 (stereo in doubt) | 25.1 | 0.631 | 1.58 | Kp [9]: 18; Vd [10]: 3.2 L/kg; fraction unbound [11]: 0.006; half-life [12]: 1.4 h; clearance [13]: 42 mL/min/kg; bioavailability [14]: 41%
16 | COC[C@@H]1[C@H]2CNC[C@]21c1ccc2ccccc2c1 (stereo in doubt) | 25.1 | 0.0794 | 0.631 | CLint scaled at 0.5 µM [15]: 3.9 mL/min/kg; IC50 (Cytochrome P450 2C9): > 4000 nM; IC50 (Cytochrome P450 2C19): > 4000 nM; CLint scaled at 0.5 µM [16]: 2.2 mL/min/kg; IC50 (Cytochrome P450 1A2): 900 nM; IC50 (Cytochrome P450 3A4): > 4000 nM; IC50 (Cytochrome P450 2D6): > 4000 nM
17 | CCCOC[C@@H]1[C@H]2CNC[C@]21c1ccc(Cl)c(Cl)c1 (stereo in doubt) | 12.6 | 0.251 | 0.631 | 
18 | CSC[C@H]1[C@@H]2CNC[C@@]21c1ccc(Cl)c(Cl)c1 (stereo in doubt) | 79.4 | 0.794 | 5.01 | 
19 | CSC[C@@H]1[C@H]2CNC[C@]21c1ccc(Cl)c(Cl)c1 (stereo in doubt) | 63.1 | 25.1 | 316 | 
20 | COC[C@@H]1[C@H]2CNC[C@]21c1ccc(Cl)c(Cl)c1 (stereo in doubt) | 513 | 25.7 | 224 | 
21 | Clc1ccc([C@]23CNC[C@H]2[C@@H]3COCC2CC2)cc1Cl (stereo in doubt) | 25.1 | 0.955 | 1.95 | 
22 | CCCOC[C@H]1[C@@H]2CNC[C@@]21c1ccc(Cl)c(Cl)c1 (stereo in doubt) | 20 | 0.501 | 0.501 | 
23 | CC(C)OC[C@H]1[C@@H]2CNC[C@@]21c1ccc(Cl)c(Cl)c1 (stereo in doubt) | 7.94 | 0.2 | 0.398 | 
24 | Cc1csc(C[C@@H]2[C@H]3CNC[C@]32c2ccc(Cl)c(Cl)c2)n1 (stereo in doubt) | 50.1 | 15.8 | 79.4 | 
25 | CC(C)OC[C@@H]1[C@H]2CNC[C@]21c1ccc(Cl)c(Cl)c1 (stereo in doubt) | 5.01 | 0.126 | 0.251 | CLint scaled at 0.5 µM [15]: < 0.5 mL/min/kg; IC50 (Cytochrome P450 2C9): > 8000 nM; IC50 (Cytochrome P450 2C19): > 8000 nM; CLint scaled at 0.5 µM [16]: 1.4 mL/min/kg; IC50 (Cytochrome P450 1A2): > 8000 nM; IC50 (Cytochrome P450 3A4): > 8000 nM; IC50 (Cytochrome P450 2D6): > 8000 nM
26 | Clc1ccc([C@]23CNC[C@H]2[C@@H]3COC2CCC2)cc1Cl (stereo in doubt) | 12.6 | 0.631 | 1.26 | 
27 | Clc1ccc([C@@]23CNC[C@@H]2[C@H]3COCC2CC2)cc1Cl (stereo in doubt) | 12.6 | 0.316 | 0.631 | Kp [9]: 10; CL (Liver microsomes [17]): 2.6 mL/min/g; Vd [10]: 5.2 L/kg; IC50 (Cytochrome P450 2C9): > 10000 nM; IC50 (Cytochrome P450 2C19): 3000 nM; fraction unbound [11]: 0.001; half-life [12]: 1 h; CL (Liver microsomes [18]): < 0.5 mL/min/g; IC50 (Cytochrome P450 1A2): > 10000 nM; IC50 (Cytochrome P450 3A4): > 10000 nM; clearance [13]: 72 mL/min/kg; IC50 (Cytochrome P450 2D6): 1000 nM; bioavailability [14]: 32%
28 | COC[C@H]1[C@@H]2CNC[C@@]21c1ccc2ccccc2c1 (stereo in doubt) | 50.1 | 0.158 | 1 | 
